Measurements from ChEMBL document CHEMBL3352012, “Synthesis and evaluation of novel podophyllotoxin derivatives as potential antitumor agents” (Eur J Med Chem, 2014).
Activity calls are given as the source filed them. The rule behind the calls is not given here.

What was measured:
HeLa = test: Cytotoxicity against human HeLa cells after 48 hrs by MTT assay; assay type: functional, cell-based
In short: (§1)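 Cells kept in RPMI-1640 with 10% FBS, 2 mmol/L glutamine, penicillin and streptomycin at 37 °C, 5% CO2. Seeded at 5 × 10³ cells/well and left 24 h to attach, then exposed to compounds or etoposide reference for 48 h. MTT (5 mg/mL) added for 4 h at 37 °C, supernatant removed, formazan dissolved in DMSO, absorbance read at 490 nm.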

K562 [1] = test: Cytotoxicity against human K562 cells after 48 hrs by MTT assay; assay type: functional, cell-based; settings: K562, 48 h; in short: as §1
[2] = Cytotoxicity against human K562/A02 cells after 48 hrs by MTT assay; assay type: functional, cell-based; settings: K562/A02, 48 h; in short: as §1
K562 [3] = test: Resistance index, ratio of IC50 for human K562/A02 cells to IC50 for human K562 cells; assay type: functional
K562/A02 [4] = test: Induction of apoptosis in human K562/A02 cells assessed as viable cells level at 6 uM after 48 hrs by Annexin V-FITC and propidium iodide double staining based flow cytometry (reference value: 90.7%); assay type: functional
K562/A02 [5] = test: Induction of apoptosis in human K562/A02 cells assessed as early apoptotic cells level at 6 uM after 48 hrs by Annexin V-FITC and propidium iodide double staining based flow cytometry (reference value: 6.23%); assay type: functional
K562/A02 [6] = test: Induction of apoptosis in human K562/A02 cells assessed as late apoptotic cells level at 6 uM after 48 hrs by Annexin V-FITC and propidium iodide double staining based flow cytometry (reference value: 1.58%); assay type: functional
K562/A02 [7] = test: Induction of apoptosis in human K562/A02 cells assessed as necrotic cells level at 6 uM after 48 hrs by Annexin V-FITC and propidium iodide double staining based flow cytometry (reference value: 1.53%); assay type: functional
[8] = Reduction in MDR1 mRNA expression in human K562/A02 cells at 6 uM incubated for 48 hrs by RT-PCR method; assay type: functional, cell-based
In short: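 K562 and K562/A02 cells seeded 1 × 10⁵/well in 10% FCS/RPMI-1640; compound added 24 h later, then cultured another 48 h. Total RNA extracted with Trizol, checked at 260/280 nm, reverse transcribed; MDR-1 (157 bp) and β-actin (540 bp) amplified, products run on agarose gel, stained, MDR-1 normalised to β-actin against untreated control.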

Row | Structure (SMILES) | IC50 (HeLa) [µM] | IC50 (K562 [1]) [µM] | IC50 [2] [µM] | Ratio IC50 (K562 [3]) | Activity (K562/A02 [4]) [%] | Activity (K562/A02 [5]) [%] | Activity (K562/A02 [6]) [%] | Activity (K562/A02 [7]) [%] | MDR1 mRNA reduction (qualitative) [8]
1 | COc1cc([C@@H]2c3cc4c(cc3[C@@H](NCc3ccco3)[C@H]3COC(=O)[C@H]23)OCO4)cc(OC)c1O | 70.5 | > 100 | > 1000 | >100 |  |  |  |  | 
2 | COc1cc([C@@H]2c3cc4c(cc3[C@@H](NCc3ccc(CN5CCCC5)o3)[C@H]3COC(=O)[C@H]23)OCO4)cc(OC)c1OC | 1.4 | 6.25 | 40.2 | 6.43 |  |  |  |  | 
3 | COc1cc([C@@H]2c3cc4c(cc3[C@@H](O[C@@H]3O[C@@H]5CO[C@@H](C)O[C@H]5[C@H](O)[C@H]3O)[C@H]3COC(=O)[C@H]23)OCO4)cc(OC)c1O [ETOPOSIDE] |  | 3.39 | 235 | 69.29 | 61.1 | 28.4 | 7.98 | 2.52 | Active
4 | COc1cc([C@@H]2c3cc4c(cc3[C@H](O)[C@H]3COC(=O)[C@H]23)OCO4)cc(OC)c1OC [PODOFILOX] |  |  | 0.17 | 5.667 |  |  |  |  | 
5 | CCN1CCN(Cc2ccc(CN[C@@H]3c4cc5c(cc4[C@@H](c4cc(OC)c(O)c(OC)c4)[C@H]4C(=O)OC[C@@H]43)OCO5)o2)CC1 | 0.67 | 7.45 | 123 | 16.54 |  |  |  |  | 
6 | COc1cc([C@@H]2c3cc4c(cc3[C@@H](NCc3ccc(CN5CCN(C)CC5)o3)[C@H]3COC(=O)[C@H]23)OCO4)cc(OC)c1OC | 15.3 | > 100 | > 1000 | >100 |  |  |  |  | 
7 | COc1cc([C@@H]2c3cc4c(cc3[C@@H](NCc3ccc(CN(C)C)o3)[C@H]3COC(=O)[C@H]23)OCO4)cc(OC)c1O | 0.51 | 7.89 | 70.1 | 8.89 |  |  |  |  | 
8 | CCN(CC)Cc1ccc(CN[C@@H]2c3cc4c(cc3[C@@H](c3cc(OC)c(OC)c(OC)c3)[C@H]3C(=O)OC[C@@H]32)OCO4)o1 | > 100 | > 100 | > 1000 | >100 |  |  |  |  | 
9 | COc1cc([C@@H]2c3cc4c(cc3[C@@H](NCc3ccc(CN(C)C)o3)[C@H]3COC(=O)[C@H]23)OCO4)cc(OC)c1OC | 14.2 | 6.91 | 35.3 | 5.11 |  |  |  |  | 
